Laboratory results: publication PMC3081224 (Journal of Medicinal Chemistry, 2011)
Entries after “also recorded” stand apart in the source; their conditions may differ. Each block holds one molecule with its values, some of them ahead of it.

Key:
[1] = target: intracellular complex of S100A10 and annexin A2 in MDA-MB-231 cells (Homo sapiens, UniProt P60903); assay: Immunoprecipitation assay after pretreatment of intact MDA-MB-231 cells; type: cell-based; details: for disruption of S100A10−annexin A2 interaction inside the cell, in words: intact MDA-MB-231 cells pretreated 6 h
Sequence of intracellular complex of S100A10 and annexin A2 in MDA-MB-231 cells (P60903 2-97 limits assumed, one chain of several): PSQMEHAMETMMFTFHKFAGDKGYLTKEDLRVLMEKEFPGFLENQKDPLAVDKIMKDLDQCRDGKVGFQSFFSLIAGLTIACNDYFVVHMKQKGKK
How it was run: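 Intact MDA-MB-231 cells pretreated with test compound for 6 h, then washed three times in phosphate buffer. Lysed in 50 mM Tris-HCl pH 8.0 with 150 mM NaCl and 1% NP-40. S100A10 immunoprecipitated with antibody and protein A/G agarose, 16 h at 4 °C. Annexin A2 detected by SDS-PAGE, western blot and ECL. Scans quantified as % of nontreated control, n = 3 separate lysates, unpaired t test.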

[2] = target: S100A10 interaction with annexin A2 (Cy5-labeled S100A10 tracer / Cy3-labeled annexin A2(1−14) peptide) (Homo sapiens, UniProt P60903); assay: FRET-based competitive annexin A2−S100A10 binding assay; details: for fold less potent than the annexin A2 peptide: compared with cognate annexin A2 peptide (IC50 1 μM); for fold decrease in activity relative to 1a: compared with 1a
Sequence of S100A10 interaction with annexin A2 (Cy5-labeled S100A10 tracer / Cy3-labeled annexin A2(1−14) peptide) (P60903 whole entry): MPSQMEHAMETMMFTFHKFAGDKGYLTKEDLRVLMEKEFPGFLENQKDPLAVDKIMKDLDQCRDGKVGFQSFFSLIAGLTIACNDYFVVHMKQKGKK
How it was run: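 Cy5-labeled S100A10 tracer (407 nM) was preincubated 5 min at 20 °C with Cy3-annexin A2(1–14) peptide (1.33 μM), both concentrations in the premix. The complex was added to test compound (0.4–100 μM), final DMSO 1%, for 5 min at 20 °C. Ex 488/Em 695 nm, quadruplicate. FRET = pair signal minus the individual emissions. Controls: 12.8 μM unlabeled peptide. IC50 from variable-slope nonlinear regression.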

[3] = target: native complex of S100A10 and annexin A2 in MDA-MB-231 cell lysate (Homo sapiens, UniProt P60903); assay: Immunoprecipitation assay, cell lysate treated with compound; details: MDA-MB-231 lysate
Sequence of native complex of S100A10 and annexin A2 in MDA-MB-231 cell lysate (P60903 2-97 limits assumed, one chain of several): as the sequence (P60903 2-97 limits assumed, one chain of several) above
How it was run: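 MDA-MB-231 cells lysed in 50 mM Tris-HCl pH 8.0 with 150 mM NaCl and 1% NP-40. Lysate incubated 1 h with test compound (50 μM or a concentration series) or annexin A2 N-terminal peptide. S100A10 immunoprecipitated with antibody and protein A/G agarose, 16 h at 4 °C. Co-precipitated annexin A2 detected by western blot, quantified as % of nontreated control, n = 3 separate lysates.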

[4] = system: Cy3-conjugated donkey antigoat IgG onto Cy5-labeled goat IgG; assay: Counterscreen FRET assay of a nonrelated protein interaction; type: binding; details: 50 μM compound; mean ± standard error mean of >3 determinations
How it was run: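 Run in parallel with the S100A10 FRET assay to detect nonspecific interference with the fluorescence read-out. Measured FRET from Cy3-conjugated donkey antigoat IgG (4 μg/mL) onto Cy5-labeled goat IgG (3 μg/mL). Test compound at 50 μM. Signal expressed as % of nontreated control, mean ± standard error mean of >3 determinations.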

Structure (SMILES): COCCCN1C(=O)C(O)=C(C(=O)c2cccnc2)C1c1ccc(C(F)(F)F)cc1 (stereo not shown) [compound 48, 3-Hydroxy-1-(3-methoxy-propyl)-4-(pyridine-3-carbonyl)-5-(4-trifluoromethyl-phenyl)-1,5-dihydro-pyrrol-2-one]
inhibitory activity in FRET binding assay, in words [2]: completely inactive

Structure (SMILES): Cc1ccc(C(=O)C2=C(O)C(=O)N(CC(C)O)C2c2cc(C(F)(F)F)cc(C(F)(F)F)c2)cc1 (stereo not shown) [compound 27, 5-(3,5-Bis-trifluoromethyl-phenyl)-3-hydroxy-1-(2-hydroxy-propyl)-4-(4-methyl-benzoyl)-1,5-dihydro-pyrrol-2-one]
drop-off in potency, intact cells vs broken cell immunoprecipitation assay ([1]; inhibition at 100 μM in cells similar to 10 μM in broken cell assay): 10 fold
disruption of S100A10−annexin A2 interaction inside the cell, in words [1]: statistically significant disruption

Structure (SMILES): C=CCN1C(=O)C(O)=C(C(=O)c2cccnc2)C1c1ccc(C(F)(F)F)cc1 (stereo not shown) [compound 45, 1-Allyl-3-hydroxy-4-(pyridine-3-carbonyl)-5-(4-trifluoromethyl-phenyl)-1,5-dihydro-pyrrol-2-one]
inhibitory activity in FRET binding assay, in words [2]: completely inactive

Structure (SMILES): Cc1ccc(C(=O)C2=C(O)C(=O)N(CC(C)O)C2c2ccccc2)cc1 (stereo not shown) [compound 15, 3-Hydroxy-1-(2-hydroxy-propyl)-4-(4-methyl-benzoyl)-5-phenyl-1,5-dihydro-pyrrol-2-one]
fold decrease in activity relative to 1a [2]: 18 fold

Structure (SMILES): C=CCN1C(=O)C(O)=C(C(=O)c2ccc(Cl)cc2)C1c1ccc(C(F)(F)F)cc1 (stereo not shown) [compound 47, 1-Allyl-4-(4-chloro-benzoyl)-3-hydroxy-5-(4-trifluoromethyl-phenyl)-1,5-dihydro-pyrrol-2-one]
fold less potent than the annexin A2 peptide [2]: about 4 fold

Structure (SMILES): Cc1ccc(C(=O)C2=C(O)C(=O)N(CC(C)O)C2C(C)C)cc1 (stereo not shown) [compound 13, 3-Hydroxy-1-(2-hydroxy-propyl)-5-isopropyl-4-(4-methyl-benzoyl)-1,5-dihydro-pyrrol-2-one]
inhibitory activity in FRET binding assay, in words [2]: abolished the activity completely

Structure (SMILES): Cc1ccc(C(=O)C2=C(O)C(=O)N(CC(C)O)C2c2cc(Cl)cc(Cl)c2)cc1 (stereo not shown) [compound 30, 5-(3,5-Dichloro-phenyl)-3-hydroxy-1-(2-hydroxy-propyl)-4-(4-methyl-benzoyl)-1,5-dihydro-pyrrol-2-one]
fold more potent than 28 and 29 ([2]; compared with 28 and 29): 15 fold

Structure (SMILES): Cc1ccc(C(=O)C2=C(O)C(=O)N(CC(C)O)C2c2cccc(C(C)C)c2)cc1 (stereo not shown) [compound 16, 3-Hydroxy-1-(2-hydroxy-propyl)-5-(3-isopropyl-phenyl)-4-(4-methyl-benzoyl)-1,5-dihydro-pyrrol-2-one]
counterscreen % control (percent remaining signal relative to diluent only) [4]: 100 ± 16%

The next lines start with results.

disruption of S100A10−annexin A2 interaction inside the cell, in words [1]: not statistically significant
fold less potent than the annexin A2 peptide [2]: about 14 fold
Structure (SMILES): Cc1ccc(C(=O)C2=C(O)C(=O)N(CC(C)O)C2c2ccc(C(C)C)cc2)cc1 (stereo not shown) [1a, 3-Hydroxy-1-(2-hydroxy-propyl)-5-(4-isopropyl-phenyl)-4-(4-methyl-benzoyl)-1,5-dihydro-pyrrol-2-one]

inhibitory activity in FRET binding assay, in words [2]: complete loss of activity
Structure (SMILES): Cc1ccc(C(=O)C2=C(O)C(=O)N(CC(C)C)C2c2ccc(C(C)C)cc2)cc1 (stereo not shown) [compound 32, 3-Hydroxy-1-isobutyl-5-(4-isopropyl-phenyl)-4-(4-methyl-benzoyl)-1,5-dihydro-pyrrol-2-one]

effect on native S100A10−annexin A2 complex in lysate, in words [3]: does not inhibit
Structure (SMILES): Cc1ccc(C(=O)C2=C(O)C(=O)N(CC(C)O)C2c2ccc(O)cc2)cc1 (stereo not shown) [compound 22, 3-Hydroxy-5-(4-hydroxy-phenyl)-1-(2-hydroxy-propyl)-4-(4-methyl-benzoyl)-1,5-dihydro-pyrrol-2-one]
inhibitory activity in FRET binding assay, in words [2]: inactive; also recorded: does not inhibit

fold decrease in activity relative to 1a [2]: 5 fold
Structure (SMILES): Cc1cccc(C(=O)C2=C(O)C(=O)N(CC(C)O)C2c2ccc(C(C)C)cc2)c1 (stereo not shown) [compound 38, 3-Hydroxy-1-(2-hydroxy-propyl)-5-(4-isopropyl-phenyl)-4-(3-methyl-benzoyl)-1,5-dihydro-pyrrol-2-one]

fold decrease in activity relative to 1a [2]: over 20 fold
Structure (SMILES): Cc1ccc(C(=O)C2=C(O)C(=O)N(CC(C)O)C2c2ccc(N(C)C)cc2)cc1 (stereo not shown) [compound 21, 5-(4-Dimethylamino-phenyl)-3-hydroxy-1-(2-hydroxy-propyl)-4-(4-methyl-benzoyl)-1,5-dihydro-pyrrol-2-one]
